Laboratory results published in PubChem BioAssay AID504513 (The Scripps Research Institute Molecular Screening Center, 2011).
Calls of active or inactive are those of the source.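 The calls were made as follows: active = PAFAH2 inhibition at least 50% at 0.2 µM with under 50% on each related off-target enzyme; inactive = the rest, including PAFAH2 hits that also hit off-targets.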

How the values were obtained:
Test in all cases: PAFAH2 inhibition and serine hydrolase selectivity, late-stage follow-up, cell lysate, fluorescence, gel-based ABPP, BW5147 T-cell proteome, powder samples (AID 504513);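 also: 0% = DMSO-only band intensity and 100% = blank gel background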
APEH = conditions: BW5147 mouse T-cell proteome, FP-Rh gel ABPP, stronger effect = higher value
Method in brief: (§1)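 System – mouse BW5147 T-cell soluble lysate · Input – 1 mg/mL soluble protein · Reagent – FP-Rh probe at 2 µM · Compound dosing – 0.02, 0.2 or 1 µM compound · Times – 30 min compound, 30 min probe at 25 °C · Signal – in-gel fluorescence of probe-labelled bands, integrated optical density · Read-out – percent band labelling lost versus DMSO control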

[1] = target: Platelet-activating factor acetylhydrolase 2, cytoplasmic (Mus musculus) (UniProt Q8VDG7); conditions: FP-Rh gel ABPP, stronger effect = higher value
Chain of Platelet-activating factor acetylhydrolase 2, cytoplasmic (Mus musculus) (Q8VDG7 whole entry, looked up): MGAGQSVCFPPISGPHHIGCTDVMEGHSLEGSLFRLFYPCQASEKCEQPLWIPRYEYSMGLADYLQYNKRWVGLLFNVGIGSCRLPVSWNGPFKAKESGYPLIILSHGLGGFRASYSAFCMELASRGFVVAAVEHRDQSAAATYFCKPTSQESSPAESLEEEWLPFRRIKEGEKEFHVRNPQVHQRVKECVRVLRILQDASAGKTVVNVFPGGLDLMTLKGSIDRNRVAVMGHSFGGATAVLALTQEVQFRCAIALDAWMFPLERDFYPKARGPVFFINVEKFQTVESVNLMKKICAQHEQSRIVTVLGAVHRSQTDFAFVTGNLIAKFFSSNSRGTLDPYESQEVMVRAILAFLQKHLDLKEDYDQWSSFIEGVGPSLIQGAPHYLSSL
Method in brief: as §1

ABHD11 = conditions: BW5147 mouse T-cell proteome, FP-Rh gel ABPP, stronger effect = higher value
Method in brief: as §1

ESD = conditions: BW5147 mouse T-cell proteome, FP-Rh gel ABPP, stronger effect = higher value
Method in brief: as §1

LYPLA1 = conditions: BW5147 mouse T-cell proteome, FP-Rh gel ABPP, stronger effect = higher value
Method in brief: as §1

## O=C(N1CCCC1)n1ncc(-c2ccc(Oc3ccccc3)cc2)n1
APEH; at 1 µM
  inhibition: 100%
APEH; inhibition, at 0.02 µM
  inhibition: 0%
APEH; inhibition, at 0.2 µM
  inhibition: 100%
[1]; PAFAH2, at 1 µM
  inhibition: 100%
[1]; PAFAH2, inhibition, at 0.02 µM
  inhibition: 100%
[1]; PAFAH2, inhibition, at 0.2 µM
  inhibition: 100%
ABHD11; at 1 µM
  inhibition: 0% (inactive)
ABHD11; inhibition, at 0.02 µM
  inhibition: 0%
ABHD11; inhibition, at 0.2 µM
  inhibition: 0%
ESD; at 1 µM
  inhibition: 0% (inactive)
ESD; inhibition, at 0.02 µM
  inhibition: 0%
ESD; inhibition, at 0.2 µM
  inhibition: 0%
LYPLA1; at 1 µM
  inhibition: 0% (inactive)
LYPLA1; inhibition, at 0.02 µM
  inhibition: 0%
LYPLA1; inhibition, at 0.2 µM
  inhibition: 0%
